This is an account of results in ChEMBL document CHEMBL4433206, “Novel Lysine-Based Thioureas as Mechanism-Based Inhibitors of Sirtuin 2 (SIRT2) with Anticancer Activity in a Colorectal Cancer Murine Model” (J Med Chem, 2019).

One data set deals with NCI-H23. Nature of the data set: Growth inhibition of human NCI-H23 cells after 72 hrs by CellTiter-Blue assay. Particulars: NCI-H23, 72 h. It is filed as functional. A general note: Resazurin is reduced to fluorescent resorufin, in cell work by metabolically active cells.
The target in data set [1] is T1, NAD-dependent protein deacetylase sirtuin-2 (Homo sapiens) (UniProt Q8IXJ6).
T1 sequence (whole entry): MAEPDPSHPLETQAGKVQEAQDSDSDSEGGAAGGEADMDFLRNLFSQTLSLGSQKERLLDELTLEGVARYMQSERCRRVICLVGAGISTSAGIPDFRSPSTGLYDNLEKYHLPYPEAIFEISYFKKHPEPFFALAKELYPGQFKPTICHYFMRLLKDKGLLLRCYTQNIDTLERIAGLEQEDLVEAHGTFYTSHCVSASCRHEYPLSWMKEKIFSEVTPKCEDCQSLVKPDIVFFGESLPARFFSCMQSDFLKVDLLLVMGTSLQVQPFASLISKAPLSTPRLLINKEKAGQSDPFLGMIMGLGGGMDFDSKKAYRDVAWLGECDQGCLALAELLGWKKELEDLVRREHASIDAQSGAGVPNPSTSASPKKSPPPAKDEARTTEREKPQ
Nature of the data set: Inhibition of SIRT2 in human HCT116 cells assessed as increase in alpha-tubulin acetylation at 25 uM incubated for 6 hrs by DAPI staining-based laser scanning confocal microscopic analysis. It is filed as cell-based. The procedure, abridged:
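HCT116 cells were seeded at 400 000 on poly-D-lysine-coated glass-bottom dishes and grown 24 h. Cells were treated with DMSO or inhibitor for 6 h at 37 °C, fixed in ice-cold methanol, and blocked in TBS/0.1% Triton X-100/5% BSA. They were stained with anti-acetyl α-tubulin (1:100, overnight, 4 °C), then Cy3 anti-mouse, and mounted with DAPI. Imaging was by confocal microscopy.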

Data set [2] can be described thus: Toxicity in NSG mouse xenografted with human HCT116 cells harboring KRAS G13D mutant assessed as body weight loss at 100 mg/kg, ip administered daily for 12 days measured during compound dosing. It is filed as organism-based. The note with it: in vivo, 288 h. In general terms: A xenograft is tissue or cells of one species grown in another, often human tumour cells in immunodeficient mice.

The subject of data set [3] is HCT-116. Nature of the data set: Antitumor activity against human HCT116 cells harboring KRAS G13D mutant xenografted in NSG mouse assessed as tumor growth inhibition by measuring reduction in tumor weight at 100 mg/kg, ip administered daily for 12 days and measured post-last dose relative to control. The data set is classed as functional. Particulars: HCT-116, ip, 288 h, read-out: TGI. An outline of the steps: (§1)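 NSG mice, female and male, about 4–8 weeks old, were implanted with 1 × 10⁶ HCT116 cells on both sides of the abdomen. Tumours grew 3–5 days until visible. Compound was given ip daily for 12 days in vehicle containing 10% DMSO and 10% Kolliphor EL (dosing solution 10 mg/mL); control mice received vehicle. Tumour volume was measured daily; tumours were excised and weighed on the last day. Unpaired two-tailed t-test.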

The subject of data set [4] is HCT-116. Nature of the data set: Antitumor activity against human HCT116 cells harboring KRAS G13D mutant xenografted in NSG mouse assessed as tumor growth inhibition by measuring reduction in tumor volume at 25 mg/kg, ip administered daily for 12 days and measured daily during compound dosing. It is filed as functional, organism-based. The procedure, abridged: as §1

A further data set deals with A549. Nature of the data set: Growth inhibition of human A549 cells after 72 hrs by CellTiter-Blue assay. The data set is classed as functional. Particulars: A549, 72 h.
Data set [5] has as its system HCT-116. Nature of the data set: Inhibition of anchorage-independent cell growth in human HCT116 cells assessed as reduction in colony formation at >=10 uM incubated for 5 days followed by compound re-addition and measured after 9 to 11 days by nitro blue tetrazolium chloride-based soft agar colony formation assay relative to control. It is filed as functional. An outline of the steps: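 HCT116 cells were mixed at 500 cells/mL into 0.3% agar growth layer over a 0.6% agar base layer (McCoy's medium, 10% calf serum). Both layers held inhibitor at 2.5–50 μM final. Wells were run in triplicate at 37 °C. Inhibitor-containing growth layer was added again at day 5. At 9–11 days, nitro blue tetrazolium was added overnight and colonies were imaged and counted.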

Data set [6] deals with T2, NAD-dependent protein deacetylase sirtuin-1 (Homo sapiens) (UniProt Q96EB6).
T2 sequence (whole entry): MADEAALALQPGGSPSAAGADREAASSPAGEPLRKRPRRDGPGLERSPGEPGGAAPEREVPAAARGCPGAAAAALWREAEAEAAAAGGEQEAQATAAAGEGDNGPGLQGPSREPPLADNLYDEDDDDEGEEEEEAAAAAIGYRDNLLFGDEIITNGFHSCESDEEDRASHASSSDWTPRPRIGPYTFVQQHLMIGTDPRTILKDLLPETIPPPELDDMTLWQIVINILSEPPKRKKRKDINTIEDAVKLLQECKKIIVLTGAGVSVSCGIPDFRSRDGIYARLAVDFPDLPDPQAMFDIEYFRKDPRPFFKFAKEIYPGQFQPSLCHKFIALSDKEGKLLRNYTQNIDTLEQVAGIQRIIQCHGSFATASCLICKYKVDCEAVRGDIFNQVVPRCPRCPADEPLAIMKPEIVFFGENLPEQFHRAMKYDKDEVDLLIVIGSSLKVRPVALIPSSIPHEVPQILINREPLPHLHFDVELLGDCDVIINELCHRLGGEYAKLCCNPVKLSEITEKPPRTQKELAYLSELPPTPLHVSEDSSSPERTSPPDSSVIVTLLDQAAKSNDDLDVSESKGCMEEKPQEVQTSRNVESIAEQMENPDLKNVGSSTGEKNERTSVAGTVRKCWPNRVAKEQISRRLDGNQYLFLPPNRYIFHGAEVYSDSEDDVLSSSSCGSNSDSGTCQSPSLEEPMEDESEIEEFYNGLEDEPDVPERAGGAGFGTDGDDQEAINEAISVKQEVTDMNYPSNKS
Nature of the data set: Inhibition of SIRT1 in Trichostatin A treated human HCT116 cells assessed as increase in acetylated p53 K382 level at 10 to 50 uM after 6 hrs by Western blot analysis. An outline of the steps: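 HCT116 cells were seeded at 400 000 per well, grown 24 h, then cotreated with 400 nM TSA and inhibitor (25 μM, or 10–50 μM) for 6 h at 37 °C. Cells were lysed in 4% SDS buffer, pH 7.4. 50 μg of lysate was resolved by 12% SDS-PAGE and blotted for acetyl-p53 K382 antibody, with β-actin as loading control. Detection was by ECL.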
For orientation: In western blotting, separated proteins are transferred to a membrane and probed.

Data set [7] concerns HCT-116. Nature of the data set: Antitumor activity against human HCT116 cells harboring KRAS G13D mutant xenografted in NSG mouse assessed as tumor growth inhibition by measuring reduction in tumor weight at 25 mg/kg, ip administered daily for 12 days and measured post-last dose. The data set is classed as functional, organism-based. An outline of the steps: as §1
For a further data set, the system named is SW948. Nature of the data set: Potency index, ratio of TM GI50 to compound GI50 for growth inhibition of human SW948 cells. The data set is classed as functional.

Activity calls are given as the source filed them. The calls are words filed in the database; no cut-off is given here.

What is called GI50 is the concentration that inhibits growth by half. With `CCCCCCCCNC(=S)NCCCC[C@H](NC(=O)OCc1ccccc1)C(=O)Nc1ccccc1`, the GI50 came to 35.8 µM in the data set on NCI-H23 and 20.8 µM in the data set with A549. Also, the inhibition entry in [1] is “Active”. The Activity result in data set [2] was “Non-Toxic”. In addition, the inhibition in vivo at 100 mg/kg in the data set with HCT-116 [3] was found to be 78%. In addition, the TGI result with HCT-116 [4] and with HCT-116 [7] was “inactive” each time. In the data set on HCT-116 [5], the “growth inhibition (GI)” value was found to be 100%. In addition, the inhibition result in [6] was “inactive”.
In the case of `CCCCCCCCCCNC(=S)NCCCC[C@H](NC(=O)OCc1ccccc1)C(=O)Nc1ccccc1`, the RatioGI50 in the data set with SW948 amounted to 2. Also, the GI50 with NCI-H23 amounted to 15.6 µM; in the data set with A549 it was 9 µM. The inhibition result in data set [1] is “Active”. For the same compound, in [2], the Activity result is given as “Non-Toxic”. The inhibition in vivo at 100 mg/kg in the data set on HCT-116 [3] was 49%. In addition, in the data set on HCT-116 [5], the “growth inhibition (GI)” value is 100%. Moreover, in data set [6], the inhibition result was “inactive”.
